# Test: Toxicity liver stage against HepG2, at 10uM
# Assay type: cell-based
# Set-up: test concentration 10 uM, cell line HepG2-A16-CD81EGFP
# Details: human, HepG2-A16-CD81EGFP cells; read-out: INHIBITION
# Method in brief: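 Uninfected HepG2-A16-CD81EGFP cells, 3 × 10^3 per well, 1536-well, plated on prespotted compound at 10 μM final, parasite-free screening media added to match infected plates; puromycin 10 μM positive, DMSO 0.5% negative; run in parallel with 48 h PbLuc assay at 37 °C, 5% CO2; viability by CellTiter-Glo luminescence, normalized to controls.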
row,Compound,cytotoxicity at 10 µM [%]
1,CC(C)NC(=O)O[C@H]1COCCN(c2nc3ccccc3s2)C1,-1.27
2,O=C1N[C@@H]2CCN(C(=O)C3CC3)[C@@H]2C(=O)N1c1ccccc1,1.44
3,CC1=C[C@@H](CN2CCOCC2)[C@H](C(C)C)C[C@H]1Cc1nnc(C)o1,-5.07
4,COc1cccc(CN2CC(O)CN(C(=O)C3CC3)CC2=O)c1OC (stereo unspecified),-11.3
5,CCN1Cc2ccccc2N(C(=O)C2CCC2)CCC1=O,-3.53
6,CC(C)(C)n1ncc2c1NC(=O)CC2c1cccs1 (stereo unspecified),3.48
7,CCOC(=O)CNC(=O)c1cc2n(n1)CCCO2,1.43
8,O=C(c1nnn(-c2ccc(C(F)(F)F)cc2)n1)N1CC(O)C1,-4.63
9,Cc1cc(C(O)CCNC(=O)c2ccc(Cl)s2)c(C)o1 (stereo unspecified),-1.22
10,CN1C(=O)CCC12CCN(S(=O)(=O)c1ccccc1)CC2,-9.75
11,NC1CCc2c(ccc(=O)n2CC2CC2)C1 (stereo unspecified),-4.37
12,O=C(NC1CCCC1)c1nc2c(o1)CN(CCO)C2,13.2
13,CN(C)C(=O)N1CCN(C(=O)c2ccccc2)CC2(CNC(=O)C2)C1 (stereo unspecified),7.19
14,CCOCc1ncn2c1CN(S(=O)(=O)c1cccs1)CC2,0.719
15,CCN(c1ccc(C(=O)NCCCN2CCOCC2)cc1)S(=O)(=O)CC,1.34
16,O=C(C1=CC2(CCNCC2)c2ccccc21)N1CCCC1,-2.07
17,CN(C)C(=O)NC1COC2(CCN(Cc3nccn3C)CC2)C1 (stereo unspecified),9.48
18,CCCN1CCN(C(=O)c2ccc(Cn3cc(Br)cn3)cc2)CC1,-6.11
19,Cc1nn(Cn2ccc(C(=O)N3CCCC(C)C3)n2)c(C)c1Cl (stereo unspecified),2
20,CCn1cc(CN2CCN(C(=O)c3cc(C)c(C)s3)CC2)c(C)n1,2.07
21,COc1cc2cc(C(=O)O)n(C)c2cc1OC,1.03
22,Cc1cc(C(F)F)nn1C(C)C(=O)NCc1ncc[nH]1 (stereo unspecified),5.46
23,O=C1NC2(CCc3ccccc31)CCN(C(=O)c1ccncc1)C2 (stereo unspecified),0.84

row,Compound,cytotoxicity at 10 µM [%]
1,CS(=O)(=O)N1CCC(c2cncc(Cl)n2)CC1,16
2,Cn1ccc(C2CCCCCN2C(=O)c2cccnc2)n1 (stereo unspecified),6.16
3,Cc1cnc(Nc2cccc(C3CCCN3C(=O)CO)n2)s1 (stereo unspecified),-30.6
4,CC(=O)N1CCCC1c1ccnc(Nc2cncnc2)n1 (stereo unspecified),-25.6
5,Cc1nc(Nc2ncccn2)cc(C2CCCN2C(C)C)n1 (stereo unspecified),-17.3
6,NC(=O)C1CCN(c2ncc(-c3cnccn3)c([C@H]3CCCO3)n2)CC1,-0.24
7,CCc1ccccc1CNC(=O)CNCC(F)(F)F,10.6
8,O=C(CSc1nnc(N2CCOCC2)s1)NC(=O)Nc1ccccc1,4.44
9,CC(C)(Oc1ccc(F)cc1)C(=O)NCc1ccco1,-9.19
10,O=C(COC1CCCCC1)Nc1ccn(Cc2ccccn2)n1,0.38
11,CN(CCOc1ccccc1F)S(=O)(=O)CC1CCOCC1,6.47
12,Cc1c(C(=O)N2CCC2(C)C)nnn1-c1cccc2cccnc12,4.13
13,COc1ccc(CN2CCC(C(N)=O)C2)c(Br)c1OC (stereo unspecified),5.15
14,Cc1cc(S(C)(=O)=O)c(C)c(S(=O)(=O)NC2CCCC2)c1,12.8
15,COc1ccc(CCNC(=O)C2CC2)c(Cl)c1,-2.43
16,NC(=O)C1CCCN1CCCc1ccc(Cl)cc1 (stereo unspecified),5.39
17,CCOCc1ccc(NC(=O)N2CCOC3(CCC3)C2)cc1,4.29
18,Cc1ccc(OCCn2cnc3oc(C)c(C(=O)O)c3c2=O)cc1,-8.17
19,NC(=O)C1CN(C(=O)C2(c3ccc(F)cc3F)CCCC2)CCO1 (stereo unspecified),-5.92
20,Cc1cc(NC(=O)N2CCOCC2)nn1-c1cccc(Cl)c1,-1.57
21,CCC(C)C(=O)NCc1c(C)nn(C)c1N1CCCN(C)CC1 (stereo unspecified),4.24
22,O=C(Cn1cc(NC(=O)c2ccc(F)cc2F)cn1)NC1CCCC1,-0.561
23,O=C(Nc1ccc2ncccc2c1)C1CC(=O)N(Cc2ccccn2)C1 (stereo unspecified),3.31

row,Compound,cytotoxicity at 10 µM [%]
1,CN(Cc1ccsc1)C(=O)CN1CCc2c(ncn2C)C1,2.83
2,CCN(CC(=O)NCCc1nc(C)no1)Cc1ccc(Cl)cc1,2.27
3,O=C(Nc1cccn(Cc2ccc(F)cc2)c1=O)c1cnc[nH]1,0.0616
4,CCOc1ccc(NC2CCN(C3CC3)C2=O)cn1 (stereo unspecified),-0.387
5,O=C(c1[nH]nc2c1CCCC2)N1CCC(OCCN2CCCCC2)C1 (stereo unspecified),-4.52
6,O=C1CCC(C(=O)Nc2ccc(=O)n(Cc3ccccc3Cl)c2)N1 (stereo unspecified),-1.36
7,CC(=O)NCCNC(=O)Nc1ccc(C)cc1OCc1ccccc1,9.79
8,Cc1cccc(-c2nc(C)nn2CN2CCN(c3ncccn3)CC2)c1,-6.45
9,Cc1ncsc1CN(C)C(=O)CC1CCOc2ccccc21 (stereo unspecified),20.2
10,O=C(CN1CCN(C(=O)c2cccc(-c3ccoc3)c2)CC1)C1CC1,0.504
11,Cc1cc(NC(=O)CN2CCc3nn(C)c(=O)cc3C2)on1,-1.45
12,Cc1nc(C2CCCN(C(=O)c3sccc3C3CC3)C2)no1 (stereo unspecified),-3.74
13,O=C1CCCN1Cc1nnc2n1CCCN(C(=O)c1ccco1)C2,8.3
14,CCS(=O)(=O)N1CCc2c(cnc(-c3cccnc3)c2C(=O)O)C1,2.66
15,CN(C)CCN1CCC2(CC1)CN(c1cccnc1)C(=O)CO2,1.7
16,Cc1nn(CCO)c(C)c1-c1cc(C(C)(C)C)nc(N)c1C#N,4.93
17,Cc1cc(N2CCCC(N(C)C)C2)n2nc(C)cc2n1 (stereo unspecified),-53.5
18,COCC1CCN(S(=O)(=O)N2C[C@@H](C)[C@](O)(C3CC3)C2)CC1,0.23
19,COC[C@]1(O)CCN(Cc2c[nH]c(CC3CCCC3)n2)CC1(C)C,17.7
20,COc1ccc2[nH]nc(CN3CCC(C(=O)N4CCCCC4)CC3)c2c1,-2.03
21,O=C1CCN(C(=O)c2csc(-c3ccc(C(F)(F)F)cc3)n2)CCN1,-12.3
22,CCC(Nc1nc(CCN)nc2ccccc12)c1cc(C)ccn1 (stereo unspecified),-12.9
23,O=C(O)c1cc(-c2ccncc2F)cc(S(=O)(=O)N2CCCCCC2)c1,-0.2

row,Compound,cytotoxicity at 10 µM [%]
1,Cc1nc(CC2CCN(C(=O)C(c3ccccc3C)N(C)C)CC2)no1 (stereo unspecified),4.66
2,CN(CCCc1nccn1C)C(=O)C1CCN(C(=O)C2CCCC2)CC1,-15.3
3,CC(C)Cc1ncc2c(n1)CN(C(=O)c1ccc(Cn3ccnc3)o1)C2,3.09
4,CC(c1cccc(-c2ncc(C#N)c(N)n2)c1)N(C)C (stereo unspecified),-7.3
5,CC(C)CCN1CC2(CCCN(C(=O)NCc3cccs3)C2)CCC1=O (stereo unspecified),-11.9
6,CCC(NC(=O)c1cc(CC(C)C)nn1C)c1cc(C)ccn1 (stereo unspecified),-138
7,Cn1ccnc1SCCNc1nccc(C(F)(F)F)n1,-51
8,CCn1c(C)cc(C(=O)N2CCCC(C(=O)c3nccn3C)C2)c1C (stereo unspecified),6.27
9,CCN1CCN(C(=O)c2cc(-c3ccc(C)o3)n[nH]2)[C@H]2CS(=O)(=O)C[C@H]21,-4.25
10,Cc1ccc(OCc2occc2C(=O)N2CCOC(C(=O)O)C2)cc1 (stereo unspecified),-2.14
11,CN(Cc1cn(CC2CCNCC2)nn1)CC1CCCCO1 (stereo unspecified),-1.9
12,CCn1c(C2CCCN(Cc3nccn3CCOC)C2)nn(C)c1=O (stereo unspecified),7.3
13,Cc1cnn(CC(C)NCC(=O)NCCOc2ccccc2)c1 (stereo unspecified),1.36
14,Cc1nccn1C1CCCN(C(=O)c2ccc3c(c2)CCC3)C1 (stereo unspecified),-13.8
15,CN(C)S(=O)(=O)c1ccc(CN2CCCC2c2ccsc2)o1 (stereo unspecified),-8.72
16,Cc1nn(C)c(C)c1C1CCCN1CC(=O)Nc1cc(C(C)C)no1 (stereo unspecified),2.07
17,CN(C)c1cc(CNc2ccc(S(=O)(=O)C(C)(C)C)nc2)ccn1,-7.33
18,Cc1ccc(C(=O)N2CCC(Oc3c(C)cccc3C)CC2)c(=O)[nH]1,-2.51
19,Cc1nn(C)c(Cl)c1C1CCCN1Cc1ccc(C(N)=O)cc1 (stereo unspecified),-3.69
20,CC(C)(O)CN1CCN(C(=O)c2ccc3c(c2)COC3)CC1,-0.644
21,N#Cc1cccc(OCCN2CCn3c(nnc3C3CC3)C2)c1,-7
22,CN(C(=O)Cc1ccc(F)cc1)C1CCN(c2ccccn2)CC1,-15.8
23,CC(NC(=O)N1CCN(c2ccccc2O)CC1)c1nncn1C (stereo unspecified),-6.01

row,Compound,cytotoxicity at 10 µM [%]
1,Cc1cn2c(n1)CCC(NC(=O)c1cc(C3CC3)[nH]n1)C2 (stereo unspecified),-16.9
2,CC(NC(=O)NCCNc1cnccn1)c1cccs1 (stereo unspecified),-3.79
3,c1csc(N2CCCN(Cc3nc(C4CC4)no3)CC2)n1,-9.68
4,Cc1[nH]nc2ncc(C(=O)N3CCN(CC(C)C)CC3)cc12,-3.88
5,CC(C)CCOCCNC(=O)Nc1cc(C(F)(F)F)c[nH]c1=O,-1.72
6,Cc1cc(NC(=O)NCC(O)c2ccc(Cl)cc2Cl)n(C)n1 (stereo unspecified),-5.38
7,O=C(c1cocn1)N1CCC2(CC1)CC(Oc1ccccn1)CO2 (stereo unspecified),9.34
8,Cc1[nH]nc2ncc(C(=O)N3CCN(CC(C)O)CC3)cc12 (stereo unspecified),-1.73
9,COC[C@@H]1CCC[C@@]12CN(Cc1ccco1)CCO2,2.03
10,CC(=O)N1CCCC2(CN(Cc3ccc(F)cc3)CCO2)C1 (stereo unspecified),0.283
11,CC(C)N1CCc2[nH]nc(C(=O)N3CCOCC3)c2C1,-1.6
12,COc1ccc(CN2CC[C@@H]3CN(S(C)(=O)=O)CCO[C@@H]3C2)cc1,-1.55
13,CS(=O)(=O)N1CCCC12CCN(Cc1nccs1)C2 (stereo unspecified),2.26
14,c1ccc(OCc2n[nH]c3c2CN(Cc2cccs2)C3)nc1,8.25
15,CCN1CC2(CCNCC2)COc2ccccc2S1(=O)=O,-3.06
16,CC[C@@H]1N(C)CCC[C@]12CCC(=O)N2Cc1ccncc1,3.67
17,Cc1cccc(N2CCC3(CCCN(C(=O)c4cccnc4)C3)CC2)n1,3.77
18,N#CC1(C(=O)N2C[C@@H]3CC[C@H]2CN(Cc2cscn2)C3)CCOCC1,2.39
19,CC(C)CS(=O)(=O)N1C[C@@H]2C[C@H](C(=O)N3CCN(C)CC3)[C@H](C1)O2,0.508

# Reference: ChEMBL document CHEMBL4513216, “Probing the Open Global Health Chemical Diversity Library for Multistage-Active Starting Points for Next-Generation Antimalarials” (ACS Infect Dis, 2020)
